Assay results reported in ChEMBL document CHEMBL3751716, “Identification of 5-Methoxyflavone as a Novel DNA Polymerase-Beta Inhibitor and Neuroprotective Agent against Beta-Amyloid Toxicity” (J Nat Prod, 2015).
The source made the active and inactive calls. No cut-off for these calls is given here.

Experiments:
[1] = Cytotoxicity against mouse 88TAg fibroblasts assessed as compound level causing reduction of cell viability incubated for 2 hrs by MTT assay
Method in brief: (§1)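 Mouse embryonic fibroblasts, 92TAg (wild type) or 88TAg (pol-β null), were seeded 5 × 10^3/well and serum-deprived at treatment. Compound (5-60 μM) was given 2 h, then a 2 h MMS pulse (500 μM for 92TAg, 250 μM for 88TAg). After washout, compound was re-added and viability read 24 h from start by MTT (0.9 mg/mL, 2 h, 37 °C; DMSO lysis; A570). Means ± SEM, 3-9 determinations.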

[2] = Cytotoxicity against mouse 88TAg fibroblasts assessed as reduction of cell viability at 60 uM incubated for 2 hrs by MTT assay; method in brief: as §1
Mus musculus [3] = organism: Mus musculus; experiment: Effect on cell cycle distribution in against mouse 92TAg cells assessed as cell accumulation at S-phase at 8 ug/ml incubated for 15 hrs by propidium iodide staining based cytofluorimetric analysis; format: functional
Method in brief: (§2)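 Mouse embryonic fibroblasts (wild-type 92TAg; pol-β-null 88TAg) grown in DMEM with 10% FBS at 37 °C and 5% CO2. Synchronized in 0.2% FBS medium for 72 h, then returned to 10% FBS medium with compound for 15 h. Cell-cycle phase percentages scored by cytofluorimetry of propidium iodide-labeled cells. Experiments run at least in triplicate, one-way ANOVA.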

Mus musculus [4] = organism: Mus musculus; experiment: Effect on cell cycle distribution in against polymerase-beta knock out mouse 88TAg cells assessed as cell accumulation at S-phase at 8 ug/ml incubated for 15 hrs by propidium iodide staining based cytofluorimetric analysis; format: functional; method in brief: as §2
[5] = tested on: DNA polymerase beta (Mus musculus); experiment: Inhibition of DNA polymerase-beta in mouse wild-type 92TAg cells assessed as increase in MMS toxicity at 1 to 60 uM incubated for 2 hrs prior to MMS challenge for 2 hrs followed by post wash compound addition measured after 24 hrs by MTT assay
[6] = Cytotoxicity against Sprague-Dawley rat cortical neurons at 50 uM by MTT assay; conditions: cortical neurone
[7] = target: DNA polymerase beta (Homo sapiens) (UniProt P06746); conditions: 50 uM

O=c1cc(-c2ccccc2O)oc2c1ccc1ccccc12
Activity [1]: 10 µM | Activity [2]: <= 90%

C[C@@]1(CO)[C@H](O)CC[C@@]2(C)[C@H]1CC[C@H]1C[C@@H]3C[C@@]12CC[C@]3(O)CO
Activity (Mus musculus [3]): Active | Activity (Mus musculus [4]): Active

CC1(C)NCCC12C(=O)N(Cc1ccccc1)c1ccccc12 (stereo unspecified)
Activity [1]: Non-toxic | inhibition [5]: inactive

Cc1ccccc1Nc1nc2ccc([N+](=O)[O-])cc2nc1Nc1ccccc1C
Activity [1]: <= 90%

CC1(C)CC[C@]2(C(=O)O)CC[C@]3(C)C(=CC[C@@H]4[C@@]5(C)CC[C@H](O)C(C)(C)[C@@H]5CC[C@]43C)[C@@H]2C1 [OLEANOLIC_ACID]
Activity [6]: Toxic | inhibition [7]: Active

c1ccc2c(c1)c1ccccc1n2Cn1c2ccccc2c2ccccc21
Activity [1]: <= 90%

C[C@H](C(=O)O)c1cccc(C(=O)c2ccccc2)c1 [DEXKETOPROFEN]
Activity [1]: Non-toxic
